Laboratory results: ChEMBL document CHEMBL1926577, “Novel 1,3,4-heterodiazole analogues: synthesis and in-vitro antitumor activity” (2012)

How the values were obtained:
Format in all cases: functional
[1] = tested on: SNB-75; experiment: Growth inhibition of human SNB75 cells at 10 uM after 48 hrs by coulter counter method; conditions: SNB-75, 48 h, read-out: GI
Outline: (§1)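 NCI 60-cell-line panel, single dose. Compound dissolved first in DMSO, then diluted in phosphate-buffered saline so that every final dilution held under 1% DMSO. Duplicate wells received cells at 6 × 10⁴ cells/ml. Controls held PBS/DMSO at the same dilution. Plates were incubated 48 h at 37 °C under 5% CO₂. Cells were then diluted 10-fold in saline and counted on a Coulter counter, with counts corrected for the dilution. Results are given as percent growth inhibition.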

[2] = tested on: T47D; experiment: Growth inhibition of human T47D cells at 10 uM after 48 hrs by coulter counter method; conditions: read-out: GI; outline: as §1
[3] = tested on: SN12C; experiment: Growth inhibition of human SN12C cells at 10 uM after 48 hrs by coulter counter method; conditions: read-out: GI; outline: as §1
[4] = tested on: MDA-MB-468; experiment: Growth inhibition of human MDA-MB-468 cells at 10 uM after 48 hrs by coulter counter method; conditions: MDA-MB-468, 48 h, read-out: GI; outline: as §1
[5] = tested on: HCT-116; experiment: Growth inhibition of human HCT116 cells at 10 uM after 48 hrs by coulter counter method; conditions: HCT-116, 48 h, read-out: GI; outline: as §1
[6] = tested on: SK-MEL-5; experiment: Growth inhibition of human SK-MEL-5 cells at 10 uM after 48 hrs by coulter counter method; conditions: SK-MEL-5, 48 h, read-out: GI; outline: as §1
[7] = tested on: Malme-3M; experiment: Growth inhibition of human MALME-3M cells at 10 uM after 48 hrs by coulter counter method; conditions: read-out: GI; outline: as §1
[8] = tested on: LOX IMVI; experiment: Growth inhibition of human LOXIMVI cells at 10 uM after 48 hrs by coulter counter method; conditions: read-out: GI; outline: as §1
[9] = tested on: ACHN; experiment: Growth inhibition of human ACHN cells at 10 uM after 48 hrs by coulter counter method; conditions: read-out: GI; outline: as §1
[10] = tested on: OVCAR-8; experiment: Growth inhibition of human OVCAR8 cells at 10 uM after 48 hrs by coulter counter method; conditions: OVCAR-8, 48 h, read-out: GI; outline: as §1
[11] = tested on: MOLT-4; experiment: Growth inhibition of human MOLT4 cells at 10 uM after 48 hrs by coulter counter method; conditions: MOLT-4, 48 h, read-out: GI; outline: as §1
[12] = tested on: M14; experiment: Growth inhibition of human M14 cells at 10 uM after 48 hrs by coulter counter method; conditions: M14, 48 h, read-out: GI; outline: as §1
[13] = tested on: NCI/ADR-RES; experiment: Growth inhibition of human NCI/ADR-RES cells at 10 uM after 48 hrs by coulter counter method; conditions: read-out: GI; outline: as §1
[14] = tested on: RPMI-8226; experiment: Growth inhibition of human RPMI8226 cells at 10 uM after 48 hrs by coulter counter method; conditions: RPMI-8226, 48 h, read-out: GI; outline: as §1
[15] = tested on: UACC-62; experiment: Growth inhibition of human UACC62 cells at 10 uM after 48 hrs by coulter counter method; conditions: UACC-62, 48 h, read-out: GI; outline: as §1
[16] = tested on: BT-549; experiment: Growth inhibition of human BT549 cells at 10 uM after 48 hrs by coulter counter method; conditions: BT-549, 48 h, read-out: GI; outline: as §1
[17] = tested on: UACC-257; experiment: Growth inhibition of human UACC257 cells at 10 uM after 48 hrs by coulter counter method; conditions: UACC-257, 48 h, read-out: GI; outline: as §1
[18] = tested on: PC-3; experiment: Growth inhibition of human PC3 cells at 10 uM after 48 hrs by coulter counter method; conditions: PC-3, 48 h, read-out: GI; outline: as §1
[19] = tested on: IGROV-1; experiment: Growth inhibition of human IGROV1 cells at 10 uM after 48 hrs by coulter counter method; conditions: IGROV-1, 48 h, read-out: GI; outline: as §1
[20] = tested on: KM12; experiment: Growth inhibition of human KM12 cells at 10 uM after 48 hrs by coulter counter method; conditions: KM12, 48 h, read-out: GI; outline: as §1
[21] = tested on: SF-295; experiment: Growth inhibition of human SF295 cells at 10 uM after 48 hrs by coulter counter method; conditions: SF-295, 48 h, read-out: GI; outline: as §1
[22] = tested on: EKVX; experiment: Growth inhibition of human EKVX cells at 10 uM after 48 hrs by coulter counter method; conditions: read-out: GI; outline: as §1
[23] = tested on: SF-268; experiment: Growth inhibition of human SF268 cells at 10 uM after 48 hrs by coulter counter method; conditions: SF-268, 48 h, read-out: GI; outline: as §1
[24] = tested on: SNB-19; experiment: Growth inhibition of human SNB19 cells at 10 uM after 48 hrs by coulter counter method; conditions: SNB-19, 48 h, read-out: GI; outline: as §1
[25] = tested on: SR; experiment: Growth inhibition of human SR cells at 10 uM after 48 hrs by coulter counter method; conditions: read-out: GI; outline: as §1
[26] = tested on: K562; experiment: Growth inhibition of human K562 cells at 10 uM after 48 hrs by coulter counter method; conditions: K562, 48 h, read-out: GI; outline: as §1
[27] = tested on: SK-MEL-28; experiment: Growth inhibition of human SK-MEL-28 cells at 10 uM after 48 hrs by coulter counter method; conditions: SK-MEL-28, 48 h, read-out: GI; outline: as §1
[28] = tested on: TK-10; experiment: Growth inhibition of human TK10 cells at 10 uM after 48 hrs by coulter counter method; conditions: TK-10, 48 h, read-out: GI; outline: as §1
[29] = tested on: NCI-H322M; experiment: Growth inhibition of human NCI-H322M cells at 10 uM after 48 hrs by coulter counter method; conditions: read-out: GI; outline: as §1
[30] = tested on: U-251; experiment: Growth inhibition of human U251 cells at 10 uM after 48 hrs by coulter counter method; conditions: U-251, 48 h, read-out: GI; outline: as §1
[31] = tested on: A549; experiment: Growth inhibition of human A549 cells at 10 uM after 48 hrs by coulter counter method; conditions: A549, 48 h, read-out: GI; outline: as §1
[32] = tested on: MCF7; experiment: Growth inhibition of human MCF7 cells at 10 uM after 48 hrs by coulter counter method; conditions: MCF7, 48 h, read-out: GI; outline: as §1
[33] = tested on: 786-0; experiment: Growth inhibition of human 786-0 cells at 10 uM after 48 hrs by coulter counter method; conditions: 786-0, 48 h, read-out: GI; outline: as §1
[34] = tested on: HT-29; experiment: Growth inhibition of human HT-29 cells at 10 uM after 48 hrs by coulter counter method; conditions: HT-29, 48 h, read-out: GI; outline: as §1
[35] = tested on: HL-60(TB); experiment: Growth inhibition of human HL-60(TB) cells at 10 uM after 48 hrs by coulter counter method; conditions: HL-60, 48 h, read-out: GI
Outline: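 Single-dose screen on the NCI 60-line panel (leukemia subpanel). Compound is dissolved in DMSO and diluted in PBS, with final DMSO below 1%. Duplicate wells hold 6 × 10⁴ cells/ml at 37 °C, 5% CO₂, for 48 h. Cells are counted by Coulter counter after 10-fold saline dilution. Read-out is percent growth versus PBS/DMSO controls, expressed as % growth inhibition.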

[36] = tested on: CAKI-1; experiment: Growth inhibition of human Caki1 cells at 10 uM after 48 hrs by coulter counter method; conditions: CAKI-1, 48 h, read-out: GI; outline: as §1
[37] = tested on: NCI-H522; experiment: Growth inhibition of human NCI-H522 cells at 10 uM after 48 hrs by coulter counter method; conditions: NCI-H522, 48 h, read-out: GI; outline: as §1
[38] = tested on: A498; experiment: Growth inhibition of human A498 cells at 10 uM after 48 hrs by coulter counter method; conditions: A498, 48 h, read-out: GI; outline: as §1
[39] = tested on: NCI-H226; experiment: Growth inhibition of human NCI-H226 cells at 10 uM after 48 hrs by coulter counter method; conditions: NCI-H226, 48 h, read-out: GI; outline: as §1
[40] = tested on: CCRF-CEM; experiment: Growth inhibition of human CCRF-CEM cells at 10 uM after 48 hrs by coulter counter method; conditions: read-out: GI; outline: as §1
[41] = tested on: UO-31; experiment: Growth inhibition of human UO31 cells at 10 uM after 48 hrs by coulter counter method; conditions: UO-31, 48 h, read-out: GI; outline: as §1
[42] = tested on: MDA-MB-435; experiment: Growth inhibition of human MDA-MB-435 cells at 10 uM after 48 hrs by coulter counter method; conditions: MDA-MB-435, 48 h, read-out: GI; outline: as §1
[43] = tested on: HCT-15; experiment: Growth inhibition of human HCT15 cells at 10 uM after 48 hrs by coulter counter method; conditions: HCT-15, 48 h, read-out: GI; outline: as §1
[44] = tested on: SK-MEL-2; experiment: Growth inhibition of human SK-MEL-2 cells at 10 uM after 48 hrs by coulter counter method; conditions: SK-MEL-2, 48 h, read-out: GI; outline: as §1
[45] = tested on: NCI-H23; experiment: Growth inhibition of human NCI-H23 cells at 10 uM after 48 hrs by coulter counter method; conditions: NCI-H23, 48 h, read-out: GI; outline: as §1

Measured: inhibition of growth at 10 µM

O=C1N=C2SC(c3ccc(Cl)cc3)=NN2C1=O
10.6%: [11]
12.7%: [26]
11.1%: [25]
19.7%: [37]
12.2%: [16]
15.2%: [35]
12.1%: [32]
< 10%: all other assays above
